According to ChEMBL document CHEMBL1121655, “Methylangelicins: new potential agents for the photochemotherapy of psoriasis. Structure-activity study on the dark and photochemical interactions with DNA” (J Med Chem, 1981):
≈ marks a conversion by molar mass, not a printed value.

Experiments:
Nucleic Acid [1] = experiment: Compound was evaluated for rate constant in the calf thymus DNA; format: functional; details: Bos taurus
Procedure, shortened: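 DNA at 2.3×10^-3 M in 2×10^-3 M NaCl and 1×10^-3 M EDTA with 3×10^-5 M labeled furocoumarin. Irradiated at 365 nm, 1.07×10^16 quanta s^-1 mL^-1, for increasing times in a thermostatted bath. Complexed fraction at time 0 taken from dialysis at 2 mM NaCl with ligand:nucleotide 1:76.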

Ehrlich [2] = experiment: Compound was evaluated for the inhibition of RNA synthesis in Ehrlich Ascites tumor cells by irradiation (365 nm) at 1.9 x 10 e-5M; format: functional
Procedure, shortened: (§1)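 Ehrlich ascites cells, 2×10^7 cells/mL in Hank's solution, on ice with 1.9×10^-5 M compound, irradiated by HPW 125 lamp at 20 cm (2.02×10^16 quanta/s). Then 2×10^6 cells pulsed 15 min at 37 °C with 1 μCi [3H]thymidine (DNA) or [3H]uridine (RNA). TCA-insoluble counts as % of untreated. Each dose at least in duplicate. D50 = UV dose giving 50% inhibition.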

[3] = Water solubility (solubility in mol/L); format: ADME; details: read-out: S
Nucleic Acid [4] = experiment: (§2) Compound was evaluated for association constant in the calf thymus DNA; format: functional; details: Bos taurus
Procedure, shortened: (§3)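 Equilibrium dialysis at 25 ± 0.05 °C in the dark, 12 h with shaking, across a cellophane membrane. Tritiated angelicin at slightly below its water solubility in 0.02 M NaCl with 1 mM EDTA, against DNA at 3×10^-3 to 3×10^-4 M. Both phases counted by scintillation to give r and c. K and n fitted iteratively to the McGhee–von Hippel equation.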

Ehrlich [5] = experiment: Compound was evaluated for the inhibition of DNA synthesis in Ehrlich Ascites tumor cells by irradiation (365 nm) at 1.9 x 10 e-5M; format: functional; procedure, shortened: as §1
Nucleic Acid [6] = experiment: as §2; format: nucleic-acid assay; details: Bos taurus; procedure, shortened: as §3

| SMILES | solubility [3] [µg/mL] | K (Nucleic Acid [6]) | Rate constant (Nucleic Acid [1]) [min⁻¹] | D50 (Ehrlich [2]) [quanta] | K (Nucleic Acid [4]) | D50 (Ehrlich [5]) [quanta] |
| --- | --- | --- | --- | --- | --- | --- |
| O=c1ccc2cc3ccoc3cc2o1 [PSORALEN] |  |  |  | 1.4e+19 |  | 9.1e+18 |
| Cc1cc2c(ccc3ccc(=O)oc32)o1 | 12 (≈ 59.9 µM) |  | 0.021 | 1.74e+19 | 1200 | 1.66e+19 |
| O=c1ccc2ccc3occc3c2o1 [ANGELICIN] | 20 (≈ 107 µM) |  | 0.011 | 2.33e+19 | 560 | 2.5e+19 |

Continued, in another order:

| solubility [3] [µg/mL] | K (Nucleic Acid [6]) | SMILES | Rate constant (Nucleic Acid [1]) [min⁻¹] | D50 (Ehrlich [2]) [quanta] | K (Nucleic Acid [4]) | D50 (Ehrlich [5]) [quanta] |
| --- | --- | --- | --- | --- | --- | --- |
| 3 (≈ 14 µM) |  | Cc1cc2c(cc(C)c3ccc(=O)oc32)o1 | 0.027 | 6.6e+18 | 1750 | 1.38e+19 |
| 4.5 (≈ 22.5 µM) |  | Cc1cc2occc2c2oc(=O)ccc12 | 0.034 | 8.3e+18 | 1560 | 9.1e+18 |
|  | 1450 | Cc1cc2c(ccc3c(C)cc(=O)oc32)o1 |  | 1.35e+19 |  | 1.09e+19 |
| 4 (≈ 20 µM) |  | Cc1cc(=O)oc2c1ccc1occc12 | 0.016 | 1.81e+19 | 1400 | 2.4e+19 |
